Experimental data: PubChem BioAssay
Inconclusive results are not listed.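 Rule for the calls, unless noted: active = cell viability at or below a set limit in both duplicate runs, the limit being the all-compound median minus 4 SD (cut at about 23% in these data, passing the limit was not always enough); inconclusive = no clear call, values can overlap the other calls; inactive = the rest.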

Columns and labels:
[1] = S. cerevisiae growth inhibition in permissive medium (OD615), pilot counter-assay for S. cerevisiae lifespan shortening project, permissive growth control (AID 705;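 active = growth inhibition above 25% in both replicates, a cutoff set 3 SD above the mean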); conditions: OD615, 24 h, at 10 µM, hits give high values
In short: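 Timing: 24 h exposure, 30 °C / Material: Saccharomyces cerevisiae strain carrying genetically modified DeaD replicative-lifespan system / Signal: OD at 615 nm / Compound: 10 µM single dose, 0.25% DMSO / Medium: SC raffinose/galactose permissive medium / Evaluation: reduction in yeast growth (OD615)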

[2] = S. cerevisiae growth inhibition in restrictive medium, OD615, pilot screen, restrictive growth control, yeast lifespan reduction project (AID 706;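 active = growth inhibition above a set limit, 3 SD over mean compound inhibition, in both replicates, cut at about 43% in these data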;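 note: modified DeaD lifespan yeast strain shifted to restrictive glucose medium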); conditions: OD615, 48 h, at 10 µM, hits give high values
In short: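 System: Engineered S. cerevisiae DeaD strain | Detection: OD615 | Buffer or medium: CSMM-D glucose medium | Doses: 10 µM compound, 0.25% DMSO | Timing: 4 h pre-growth plus 48 h compound exposure, 30 °C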

[3] = doxorubicin toxicity protection in MRP-1 cells – H69AR cells, CellTiter-Glo, duplicate, MRP-1 activator project, pilot screen (AID 807;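 active = viability increase at or above a cutoff of the median across tested compounds plus 3 SD, cut at about 8.5% in these data, passing the limit was not always enough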;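 note: compound pretreatment 18-22 h then 72 h combined with doxorubicin; 0% = doxorubicin alone and 100% = vehicle without doxorubicin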); conditions: H69AR viability with doxorubicin, CellTiter-Glo luminescence; at 10 µM; hits give high values
[4] = viability of HCT116 without oncogenic beta-catenin – human colon tumor cells, pilot screen (AID 823); conditions: HCT116 beta-catenin knockout viability, CellTiter-Glo, 60 h; at 10 µM; hits give low values;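 note: 0% = wells killed by 20 µM Hyamine and 100% = untreated DMSO cell wells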
[5] = viability of PTEN-null HCT116 cells – cell-based, HCT116 clonal line, CellTiter-Glo, pilot screen (AID 824;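 active = viability at or below 27.92% in each of two runs, the all-compound median minus 4 SD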;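 note: 0% = 20 µM Hyamine control and 100% = vehicle cell control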); conditions: HCT116 PTEN-deleted viability, 60 h, at 10 µM, hits give low values
[6] = RAM pathway blockade in budding yeast – dse1pr::URA3 reporter, 5-FOA selection, pilot screen (AID 869;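 active = inhibition over a set limit, the all-compound mean plus 3 SD, in both replicate runs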;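 note: 0% = DMSO wells with no growth and 100% = 10 µM 1-NA-PP1 with full growth; RAM network block rescues cells from 5-FOA so hits raise OD615 growth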); conditions: S. cerevisiae dse1pr::URA3 5-FOA growth, OD615, 2 d; at 10 µM; hits give high values; strain carries analog-sensitive mutant Cbk1 kinase
[7] = RAM signaling pathway blockade in yeast – S. cerevisiae, Pdr1DBD-CYC8 efflux-inhibited sensitized strain, primary screen (AID 1298;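 active = RAM network inhibition above 8.4% in each of two replicates, 3 SD over the compound average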;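 note: 0% = DMSO untreated cells without growth and 100% = 10 µM 1-NA-PP1 full growth; higher means more yeast growth rescued from 5-FOA killing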); conditions: S. cerevisiae cbk1-as DSE1-URA3 strain, 5-FOA growth OD615, 2 d; at 50 µM; hits give high values

Cc1ccc(Nc2nc(N3CCOCC3)nc(N3CCOCC3)n2)cc1
inactive: growth inhibition [1] -16.7% | growth inhibition [2] -7.55% | viability increase [3] -2.57% | viability [4] 64.2% | viability [5] 65.7% | inhibition [6] 1.06% | RAM network inhibition [7] 2.07%

COc1ccc(NS(=O)(=O)c2ccc3c(c2)oc(=O)n3C)c(OC)c1
inactive: growth inhibition [1] -16.1% | growth inhibition [2] -28.2% | viability increase [3] 0.13% | viability [4] 104% | viability [5] 91.5% | inhibition [6] 1.07% | RAM network inhibition [7] 9.99%

COc1ccc2[nH]c(C)c(CN3CCC(C)CC3)c(=O)c2c1
inactive: growth inhibition [1] 0.03% | growth inhibition [2] -2.44% | viability increase [3] -2.02% | viability [4] 98.5% | viability [5] 90.8% | inhibition [6] 1.03% | RAM network inhibition [7] 2.42%

O=C(Nc1cccnc1)C(Cc1ccccc1)n1cccc1 (stereo unspecified)
inactive: growth inhibition [1] -15.5% | growth inhibition [2] -13.4% | viability increase [3] -4.93% | viability [4] 102% | viability [5] 91.8% | inhibition [6] 0.44% | RAM network inhibition [7] 4.6%

COc1ccc(CN2CCN(c3ncccn3)CC2)c(OC)c1
inactive: growth inhibition [1] -0.81% | growth inhibition [2] 3.13% | viability increase [3] -1.8% | viability [4] 94.5% | viability [5] 89.3% | inhibition [6] 1.24% | RAM network inhibition [7] 6.9%

CC1CCN(C(=O)CSc2nnc(Cc3cccn3C)n2-c2ccc(F)cc2)CC1
inactive: growth inhibition [1] -5.51% | growth inhibition [2] 10.6% | viability increase [3] -0.49% | viability [4] 88.7% | viability [5] 92% | inhibition [6] 1.79% | RAM network inhibition [7] 2.35%

CCc1ccc(C2CC(c3ccc(F)cc3)Nc3nc(N)nn32)cc1 (stereo unspecified)
inactive: growth inhibition [1] -4.34% | growth inhibition [2] 9.52% | viability increase [3] -0.06% | viability [4] 103% | viability [5] 95.4% | inhibition [6] -0.41% | RAM network inhibition [7] 7.69%

Cc1cccc(OCCOCCSc2ncccn2)c1
inactive: growth inhibition [1] -8.47% | growth inhibition [2] 8.79% | viability increase [3] -1.63% | viability [4] 97.9% | viability [5] 94.8% | inhibition [6] 0.99% | RAM network inhibition [7] 6.33%

COc1ccc(-n2nnc3c(=O)n(CC(=O)N4CCCc5ccccc54)cnc32)cc1
inactive: growth inhibition [1] -1.22% | growth inhibition [2] -1.47% | viability increase [3] -0.27% | viability [4] 95.2% | viability [5] 91.2% | inhibition [6] 2.3% | RAM network inhibition [7] 1.61%

Fc1ccc(CSc2nnc(-c3cccnc3)n2Cc2ccco2)cc1
inactive: growth inhibition [1] 1.42% | growth inhibition [2] 10.1% | viability increase [3] -2.14% | viability [4] 90.8% | viability [5] 99.8% | inhibition [6] 1.94% | RAM network inhibition [7] 2.25%

CCn1cc(S(=O)(=O)CC(=O)Nc2ccc(C)cc2)c2ccccc21
inactive: growth inhibition [1] 0.74% | growth inhibition [2] -4.11% | viability increase [3] -0.58% | viability [4] 92.7% | viability [5] 93% | inhibition [6] 1.61% | RAM network inhibition [7] 2.02%

CCOC(=O)C1Cc2ccccc2C(=O)O1 (stereo unspecified)
inactive: growth inhibition [1] -4.84% | growth inhibition [2] -2.44% | viability increase [3] -0.24% | viability [4] 96.4% | viability [5] 100% | inhibition [6] 0.47% | RAM network inhibition [7] 5.42%

COc1ccc(C2C(C(=O)N3CCCCC3)CCC(=O)N2c2cc(OC)c(OC)c(OC)c2)cc1 (stereo unspecified)
inactive: growth inhibition [1] -15% | growth inhibition [2] -5.94% | viability increase [3] -7.12% | viability [4] 100% | viability [5] 89% | inhibition [6] 0.98% | RAM network inhibition [7] 5.22%

CCNc1nc(NCC)nc(Oc2ccc(OCC)nn2)n1
inactive: growth inhibition [1] -15.2% | growth inhibition [2] -14.6% | viability increase [3] -0.87% | viability [4] 88.1% | viability [5] 92.2% | inhibition [6] 2.82% | RAM network inhibition [7] 4.95%

COc1ccc(C2C=C(c3ccc(C)c(C)c3)Nc3ncnn32)c(OC)c1OC (stereo unspecified)
inactive: growth inhibition [1] -5.12% | growth inhibition [2] 11.7% | viability increase [3] -4.29% | viability [4] 40.4% | viability [5] 34.3% | inhibition [6] 0.775% | RAM network inhibition [7] -1.46%

COC(=O)c1cc(OC)c(OC)cc1N=CC1=C(O)CC(C)(C)CC1=O
inactive: growth inhibition [1] -14.9% | growth inhibition [2] -8.12% | viability increase [3] -0.98% | viability [4] 99.5% | viability [5] 94.1% | inhibition [6] 1.6% | RAM network inhibition [7] 3.12%

Cc1nn(Cc2ccccc2)c(N)c1C#N
inactive: growth inhibition [1] -2.69% | growth inhibition [2] 1.22% | viability increase [3] 0.68% | viability [4] 107% | viability [5] 98.3% | inhibition [6] 1.58% | RAM network inhibition [7] 5.62%

c1ccc(OCCOCCSc2ncccn2)cc1
inactive: growth inhibition [1] 1.54% | growth inhibition [2] -1.09% | viability increase [3] 2.36% | viability [4] 101% | viability [5] 98.4% | inhibition [6] 0.395% | RAM network inhibition [7] 3.21%
